Published values collected from several papers.
Each line is one published result; the experiments were not run side by side.
Target: Calcium/calmodulin-dependent protein kinase kinase 1 (CAMKK1, Homo sapiens, UniProt Q8N5S9)

COc1cnc(Nc2cccc(S(N)(=O)=O)c2)nc1N1CCN(c2ccccc2)CC1  remaining binding (binding; competition with immobilised ligand; 1 µM): 92%
CO[C@H]1CC[C@H](CNc2ccc(S(=O)(=O)NC(=O)c3ccc(N4CCN(CC5=C(c6ccc(Cl)cc6)CC(C)(C)CC5)CC4)cc3Oc3cnc4[nH]ccc4c3)cc2[N+](=O)[O-])CC1  remaining binding (cell-free assay; competition with immobilised ligand; 1 µM): 83%
C[C@@H]1CCN(c2nccc(-c3cnn4ncccc34)n2)C1  remaining binding (binding; 1 µM): 87%
c1cncc(-c2cccc(Nc3nccc(NC4CCCCC4)n3)c2)c1  remaining binding (binding; competition with immobilised ligand; 10 µM): 68%
Cc1nc(C2CCN(C(=O)c3ccc(OC(F)(F)F)cc3N)CC2)c2ncc(N3CCN(C)CC3)cc2n1  remaining binding (cell-free assay; competition with immobilised ligand; 1 µM): 100%
c1cnn2ncc(-c3ccnc(N4CCC45COC5)n3)c2c1  remaining binding (binding; 1 µM): 97%
O=C(c1ccc(Nc2ncc(Cl)c(-c3cc4ccccc4s3)n2)cc1)N1CCC(N2CCCC2)CC1  remaining binding (binding; competition with immobilised ligand; 1 µM): 91%
Nc1ncc2c(n1)-c1c([nH]c3ccc(C#CC4CC4)cc13)CCCC2  remaining binding (binding; competition with immobilised ligand; 1 µM): 98%
Cc1noc([C@H]2C[C@@H](c3ccc(C(F)(F)F)cc3)CN(C(=O)N3CCS(=O)(=O)C3)C2)n1  remaining binding (cell-free assay; competition with immobilised ligand; 1 µM): 100%
O=C(NCC1CCOCC1)c1n[nH]cc1NC(=O)c1c(F)cccc1F  remaining binding (binding; competition with immobilised ligand; 1 µM): 88%
Cc1cc(C)c(-n2ccn3nc(-c4cccnc4)cc23)cc1NC(=O)c1cc(C#N)cc(S(F)(F)(F)(F)F)c1  remaining binding (cell-free assay; competition with immobilised ligand; 0.1 µM): 93.6%
COc1cnc(Nc2cccc(S(N)(=O)=O)c2)nc1N1CCN(c2ccccc2)C(=O)C1  remaining binding (binding; competition with immobilised ligand; 1 µM): 100%
O=C(Nc1cnc(Oc2ccc(F)cc2)nc1)N1CCc2ncccc2[C@@H]1c1ccc(F)cc1  remaining binding (cell-free assay; competition with immobilised ligand; 1 µM): 92%
O=C(c1ccc(Nc2ncc(Cl)c(-c3ccc(Cl)s3)n2)cc1)N1CCC(N2CCCC2)CC1  remaining binding (binding; competition with immobilised ligand; 1 µM): 86%
N[C@@H]1CCN(c2nccc(-c3cnn4ncccc34)n2)C1  remaining binding (binding; 1 µM): 100%
C[C@@H](c1ccc(-n2cnc3c(N)ncnc32)cc1)N1CCc2nn(C)c(Cc3ccccc3)c2C1=O  remaining binding (binding; competition with immobilised ligand; 0.1 µM): 100%
CN(C)c1nccc(-c2cnn3ncccc23)n1  remaining binding (binding; 1 µM): 78%
O=C(c1ccc(Nc2nccc(-c3cc4ccccc4s3)n2)cc1)N1CCC(N2CCCC2)CC1  remaining binding (binding; competition with immobilised ligand; 1 µM): 93%
CNC(=O)c1ccc(Nc2ncc(C(F)(F)F)c(NCc3nccnc3N(C)S(C)(=O)=O)n2)cc1  remaining binding (cell-free assay; competition with immobilised ligand; 0.1 µM): 75%
CN(CCCC(F)(F)F)c1nccc(-c2cnn3ncccc23)n1  remaining binding (binding; 1 µM): 100%
CNCc1ccccc1-c1csc([C@H](C)Nc2nc(C)nc3cc(OC)c(OC)cc23)c1  remaining binding (cell-free assay; competition with immobilised ligand; 1 µM): 99%
CN(C)c1ncc(F)c(-c2cnn3ncccc23)n1  remaining binding (binding; 1 µM): 90%
